Assay results reported in ChEMBL document CHEMBL3400136, “Design and synthesis of new potassium channel activators derived from the ring opening of diazoxide: study of their vasodilatory effect, stimulation of elastin synthesis and inhibitory effect on insulin release” (Bioorg Med Chem, 2015).
Active and inactive are the calls of the source. The rule behind the calls is not given here.

Assays:
Thoracic aorta [1] = experiment: Vasorelaxant activity in Wistar rat thoracic aortic ring assessed as inhibition of 30 mM KCl-induced contraction; type: functional, tissue-based
Outline: (§1)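 Thoracic aorta rings (2–3 mm) from adult Wistar rats, held at 1.5 g tension in Krebs-type solution pH 7.36, 37 °C, O2/CO2 95:5. After 60 min equilibration, contracted with 30 or 80 mM KCl, some with 10 µM glibenclamide. Cumulative drug additions to maximal relaxation; isometric tension by force transducer. Relaxation as % of KCl contraction; EC50 from concentration-response curves; mean ± sem, n experiments.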

Rattus norvegicus [2] = species on record: Rattus norvegicus; experiment: Activation of ATP-sensitive potassium channel in Wistar rat pancreatic islets assessed as inhibition of 16.7 mM of glucose-induced insulin secretion by measuring residual insulin secretion at 10 uM after 90 mins relative to control
Outline: (§2)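 Islets from adult fed Wistar rats, groups of 10. Preincubated 30 min at 37 °C in bicarbonate salt medium with 2.8 mM glucose and 0.5% dialysed albumin, gassed O2/CO2 95:5. Then 90 min at 37 °C in same medium with 16.7 mM glucose plus drug. Insulin by radioimmunoassay against rat insulin standard, expressed as % of drug-free 16.7 mM glucose control.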

Thoracic aorta [3] = experiment: Vasorelaxant activity in Wistar rat thoracic aortic ring assessed as inhibition of KCl-induced contraction in presence of glibenclamide; type: functional, tissue-based; outline: as §1
Thoracic aorta [4] = experiment: Vasorelaxant activity in Wistar rat endothelium thoracic aortic ring assessed as inhibition of 30 mM KCl-induced contraction; type: functional, tissue-based
Outline: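 Rings from adult Wistar rat thoracic aorta, with or without endothelium, under 1.5 g tension in oxygenated physiological solution at 37 °C, pH 7.36. Contraction by 30 mM KCl after 60 min equilibration, then cumulative drug to maximal relaxation. EC50 = concentration giving 50% relaxation of KCl contraction; mean ± sem.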

Rattus norvegicus [5] = species on record: Rattus norvegicus; experiment: Activation of ATP-sensitive potassium channel in Wistar rat pancreatic islets assessed as inhibition of 16.7 mM of glucose-induced insulin secretion by measuring residual insulin secretion at 50 uM after 90 mins relative to control; outline: as §2
Thoracic aorta [6] = experiment: Vasorelaxant activity in Wistar rat thoracic aortic ring assessed as inhibition of 80 mM KCl-induced contraction; type: functional, tissue-based; outline: as §1
Homo sapiens [7] = species on record: Homo sapiens; experiment: Activation of ATP-sensitive potassium channel in vascular smooth muscle cells (unknown origin) assessed as increase in elastin production at 10 to 100 uM after 48 hrs by ELISA in presence of glibenclamide
Outline: (§3)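 Primary aortic smooth muscle cells serum-starved overnight in 1% FCS-DMEM, seeded 25,000 cells/well and adhered overnight. Compounds in DMSO (final <1%) for 48 h, some wells with 10 µM glibenclamide throughout. Controls were DMSO alone, 1 mM minoxidil in water, or diazoxide. Cells fixed in 4% paraformaldehyde, extracellular elastin by anti-elastin ELISA with HRP secondary, read by absorbance. n = 3–4 from different cultures; ANOVA.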

Homo sapiens [8] = species on record: Homo sapiens; experiment: Activation of ATP-sensitive potassium channel in vascular smooth muscle cells (unknown origin) assessed as increase in elastin production at 100 uM after 48 hrs by ELISA; outline: as §3
Homo sapiens [9] = species on record: Homo sapiens; experiment: Activation of ATP-sensitive potassium channel in vascular smooth muscle cells (unknown origin) assessed as increase in elastin production at 100 uM after 48 hrs by ELISA
Homo sapiens [10] = species on record: Homo sapiens; experiment: Activation of ATP-sensitive potassium channel in vascular smooth muscle cells (unknown origin) assessed as increase in elastin production after 48 hrs by ELISA; outline: as §3
[11] = Dissociation constant, pKa of the compound by UV-Visible spctrophotometry; type: physicochemical
Outline: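 UV–visible spectra recorded at ambient temperature in borate and phosphate buffers from pH 3 to 10, using neutral and ionic species references in 0.1 N HCl and 0.1 N NaOH. Exact pH measured for each spectrum. pKa calculated by the Albert–Serjeant formula.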

Homo sapiens [12] = species on record: Homo sapiens; experiment: Activation of ATP-sensitive potassium channel in vascular smooth muscle cells (unknown origin) assessed as increase in elastin production at 10 to 20 uM after 48 hrs by ELISA; outline: as §3
Rattus norvegicus [13] = experiment: Hypoglycemic effect in Wistar albino rat assessed as effect on blood glucose at 0.25 mg/kg, po; type: functional, organism-based; design: dose 0.25 mg/kg
Outline: (§4)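 Adult fed Wistar albino rats, conscious, free access to water and standard pellet diet, held in a small cabinet from 60 min before sampling. Single oral dose in DMSO (0.2 mL) at time zero; controls got DMSO alone. Tail blood drop at 0, 1, 2, 3 and 4 h, glucose by reagent strip and glucometer. Mean ± sem, n = 3 rats.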

Rattus norvegicus [14] = species on record: Rattus norvegicus; experiment: Activation of ATP-sensitive potassium channel in Wistar rat thoracic aortic ring assessed as rightward shift; type: tissue-based; conditions: Aorta; outline: as §1
Rattus norvegicus [15] = experiment: Activation of ATP-sensitive potassium channel in Wistar albino rat assessed as effect on blood glucose at 50 mg/kg, po; type: functional, organism-based; design: dose 50 mg/kg; outline: as §4
Rattus norvegicus [16] = experiment: Hyperglycemic effect in Wistar albino rat assessed as effect on blood glucose at 50 mg/kg, po; type: functional, organism-based; design: dose 50 mg/kg; outline: as §4
Homo sapiens [17] = species on record: Homo sapiens; experiment: Activation of ATP-sensitive potassium channel in vascular smooth muscle cells (unknown origin) assessed as increase in elastin production at 50 uM after 48 hrs by ELISA
Outline: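 Primary aortic smooth muscle cells were serum-starved overnight in 1% FCS-DMEM, seeded at 25,000 cells/well and left to adhere overnight. They were then exposed for 48 h in 1% FCS-DMEM to compound in DMSO (final DMSO <1%). Cells were fixed in 4% paraformaldehyde, blocked with 2% BSA, then labelled with anti-elastin antibody (1:1000) and HRP secondary (1:50,000). The reaction was stopped with sulfuric acid and absorbance read. Negative control was DMSO; positive control was 1 mM minoxidil.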

Homo sapiens [18] = species on record: Homo sapiens; experiment: Activation of ATP-sensitive potassium channel in vascular smooth muscle cells (unknown origin) assessed as increase in elastin production at 10 to 100 uM after 48 hrs by ELISA; outline: as §3

COc1ccccc1C(=O)NC(=S)NC(C)C
EC50 (Thoracic aorta [1]): 15.7 µM | Activity (Rattus norvegicus [2]): 90.9% | EC50 (Thoracic aorta [3]): 28.1 µM | EC50 (Thoracic aorta [4]): 18.6 µM | Activity (Rattus norvegicus [5]): 105% | EC50 (Thoracic aorta [6]): 38.1 µM | Activity (Homo sapiens [7]): inactive | Activity (Homo sapiens [8]): 30% | Activity (Homo sapiens [9]): 30% | Activity (Homo sapiens [10]): Dose-dependent effect

CCNC(=O)NC(=O)c1ccccc1OC
EC50 (Thoracic aorta [4]): > 100 µM

COc1ccccc1C(=O)NC(=O)NC1CCCCC1
EC50 (Thoracic aorta [4]): 35.9 µM

CCOc1ccc(Cl)cc1S(=O)(=O)NC(=O)NC(C)C
EC50 (Thoracic aorta [4]): > 300 µM

CCCOc1ccccc1C(=O)NC(=S)NCc1ccccc1
EC50 (Thoracic aorta [4]): 71.1 µM

COc1ccccc1C(=O)NC(=S)NCc1ccccc1
EC50 (Thoracic aorta [4]): 47.2 µM

COc1ccccc1C(=O)NC(=S)Nc1ccccc1
EC50 (Thoracic aorta [4]): 34.5 µM

CCCOc1ccccc1C(=O)NC(=O)Nc1ccccc1
EC50 (Thoracic aorta [4]): 59.6 µM

COc1ccc(F)cc1S(=O)(=O)NC(=S)NC(C)C
EC50 (Thoracic aorta [4]): > 300 µM

CCC(C)NC(=S)NC(=O)c1ccccc1OC (stereo not given)
EC50 (Thoracic aorta [4]): 36.6 µM

CCOc1ccc(Cl)cc1S(=O)(=O)NC(=S)NC(C)C
EC50 (Thoracic aorta [4]): > 300 µM

COc1ccc(Cl)cc1S(=O)(=O)NC(=O)NC1CCCCC1
EC50 (Thoracic aorta [4]): > 300 µM | pKa [11]: 5.46

COc1ccc(Cl)cc1S(=O)(=O)NC(=S)NC(C)C
EC50 (Thoracic aorta [4]): > 300 µM | pKa [11]: 5.74

CCNC(=O)NC(=O)c1ccccc1OCc1ccccc1
EC50 (Thoracic aorta [1]): 17.2 µM | Activity (Rattus norvegicus [2]): 110% | EC50 (Thoracic aorta [3]): 38 µM | EC50 (Thoracic aorta [4]): 16.7 µM | Activity (Rattus norvegicus [5]): 113% | EC50 (Thoracic aorta [6]): 36.6 µM | Activity (Homo sapiens [12]): inactive

COc1ccc(Cl)cc1C(=O)NCCc1ccc(S(=O)(=O)NC(=O)NC2CCCCC2)cc1
Activity (Rattus norvegicus [13]): Active

O=C(NC(=O)c1ccccc1OCc1ccccc1)NC1CCCCC1
EC50 (Thoracic aorta [4]): 33.8 µM

CCC(C)NC(=O)NC(=O)c1ccccc1OCc1ccccc1 (stereo not given)
EC50 (Thoracic aorta [1]): 15.3 µM | Activity (Rattus norvegicus [2]): 90.1% | EC50 (Thoracic aorta [3]): 20.2 µM | EC50 (Thoracic aorta [4]): 12.2 µM | Activity (Rattus norvegicus [5]): 21.4% | EC50 (Thoracic aorta [6]): 45.6 µM | Activity (Rattus norvegicus [14]): Dose-dependent effect | Activity (Homo sapiens [7]): inactive | Activity (Rattus norvegicus [15]): inactive | Activity (Homo sapiens [8]): 30% | Activity (Homo sapiens [9]): 30% | Activity (Homo sapiens [10]): Dose-dependent effect

CCOc1ccc(Cl)cc1S(=O)(=O)NC(=S)NCc1ccccc1
EC50 (Thoracic aorta [4]): > 300 µM

CCCOc1ccccc1C(=O)NC(=S)Nc1ccccc1
EC50 (Thoracic aorta [1]): 12 µM | Activity (Rattus norvegicus [2]): 83.8% | EC50 (Thoracic aorta [3]): 64.9 µM | EC50 (Thoracic aorta [4]): 16.5 µM | Activity (Rattus norvegicus [5]): 44.9% | EC50 (Thoracic aorta [6]): 121 µM | Activity (Rattus norvegicus [15]): inactive

CC(C)NC(=O)NC(=O)c1ccccc1OCc1ccccc1
EC50 (Thoracic aorta [4]): 26.8 µM

COc1ccc(Cl)cc1S(=O)(=O)NC(=O)NC(C)C
EC50 (Thoracic aorta [4]): > 300 µM | pKa [11]: 5.65

COc1ccc(Cl)cc1S(=O)(=O)NC(=S)NCc1ccccc1
EC50 (Thoracic aorta [4]): > 300 µM

O=C(NC(=S)NCc1ccccc1)c1ccccc1OCc1ccccc1
EC50 (Thoracic aorta [4]): > 100 µM

CC1=Nc2ccc(Cl)cc2S(=O)(=O)N1 [DIAZOXIDE]
Activity (Rattus norvegicus [2]): 70% | Activity (Rattus norvegicus [5]): 28.8% | Activity (Rattus norvegicus [16]): Active | EC50 (Thoracic aorta [6]): > 300 µM | Activity (Homo sapiens [17]): 67%

CCOc1ccc(Cl)cc1S(=O)(=O)NC(=O)Nc1ccccc1
EC50 (Thoracic aorta [4]): > 300 µM

CCC(C)NC(=O)NC(=O)c1ccccc1OC (stereo not given)
EC50 (Thoracic aorta [4]): 31.8 µM

CCCOc1ccccc1C(=O)NC(=O)NC1CCCCC1
EC50 (Thoracic aorta [4]): 58.2 µM

COc1ccccc1C(=O)NC(=O)Nc1ccccc1
EC50 (Thoracic aorta [4]): 26.7 µM

CCNC(=S)NC(=O)c1ccccc1OC
EC50 (Thoracic aorta [1]): 17.4 µM | Activity (Rattus norvegicus [2]): 94.1% | EC50 (Thoracic aorta [3]): 28.2 µM | EC50 (Thoracic aorta [4]): 15.2 µM | Activity (Rattus norvegicus [5]): 99.6% | EC50 (Thoracic aorta [6]): 57.1 µM | Activity (Homo sapiens [18]): inactive

CCNC(=S)NS(=O)(=O)c1cc(Cl)ccc1OC
EC50 (Thoracic aorta [4]): > 300 µM

CCOc1ccc(Cl)cc1S(=O)(=O)NC(=O)NC1CCCCC1
EC50 (Thoracic aorta [4]): > 300 µM

CCOc1ccc(Cl)cc1S(=O)(=O)NC(=S)Nc1ccc(F)cc1
EC50 (Thoracic aorta [4]): > 300 µM

COc1ccc(F)cc1S(=O)(=O)NC(=O)NC(C)C
EC50 (Thoracic aorta [4]): > 300 µM | pKa [11]: 5.52

COc1ccc(Cl)cc1S(=O)(=O)NC(=O)Nc1ccccc1
EC50 (Thoracic aorta [4]): > 300 µM | pKa [11]: 4.5

COc1ccc(Cl)cc1S(=O)(=O)NC(=O)Nc1ccc(F)cc1
EC50 (Thoracic aorta [4]): > 300 µM

COc1ccccc1C(=O)NC(=O)NC(C)C
EC50 (Thoracic aorta [4]): 91.4 µM

O=C(NCc1ccccc1)NC(=O)c1ccccc1OCc1ccccc1
EC50 (Thoracic aorta [4]): 21.1 µM

CCCCCNC(=O)NC(=O)c1ccccc1OCc1ccccc1
EC50 (Thoracic aorta [4]): 17.3 µM
